Results taken from ChEMBL document CHEMBL5226368, “1H NMR-Based Biochemometric Analysis of Morus alba Extracts toward a Multipotent Herbal Anti-Infective” (J Nat Prod, 2023).
≈ marks a conversion by molar mass, not a printed value. Calls of active or inactive are those of the source. The calls are words filed in the database; no cut-off is given here.

What was measured:
Staphylococcus aureus [1] = test: Antibacterial activity against Staphylococcus aureus ATCC25923 assessed as inhibition of bacterial growth incubated for 24 hrs by broth microdilution assay; format: functional
How it was run: (§1)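 Broth microdilution on S. aureus in brain-heart-infusion broth. Double-concentrated half-log dilutions (duplicates) mixed with an equal volume of bacterial suspension at 2×10^5 CFU/mL. Incubated 24 h at 37 °C, 5% CO2. MIC read as the lowest concentration with no visible growth. Reported as mean MIC of three assays. Ampicillin and rifampicin served as references.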

Influenza A virus = test: Antiviral activity against Influenza A virus; format: functional, organism-based
Staphylococcus aureus [2] = test: Antibacterial activity against Staphylococcus aureus ATCC43000 assessed as inhibition of bacterial growth incubated for 24 hrs by broth microdilution assay; format: functional; how it was run: as §1
Streptococcus pneumoniae [3] = test: Antibacterial activity against Streptococcus pneumoniae D39 assessed as inhibition of bacterial growth incubated for 24 hrs by broth microdilution assay; format: functional
How it was run: (§2)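 S. pneumoniae was tested by broth microdilution in Todd Hewitt broth with yeast extract. Double-concentrated half-log dilutions (duplicates) were combined 1:1 by volume with inoculum at 2×10^5 CFU/mL, then held 24 h at 37 °C under 5% CO2. MIC was the lowest concentration without visible growth, averaged over three assays. Ampicillin and rifampicin served as references.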

Calu-3 = test: Cytotoxicity against human Calu-3 cells assessed as reduction in cell viability incubated for 72 hrs by WST-8 assay; format: toxicity, cell-based; details: calu-3, 72 h
How it was run: (§3)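 Confluent monolayers in serum-free medium with 0.2 μg/mL trypsin were exposed to six half-log concentrations (maximum 100 μM) for 72 h at 37 °C. WST-8 was added for 2 h and OD read at 450 vs 620 nm (NADH activity). After PBS washes, crystal violet staining was used for viability. At least three assays were run.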

A549 = test: Cytotoxicity against human A549 cells assessed as reduction in cell viability incubated for 72 hrs by WST-8 assay; format: toxicity, cell-based; details: a549, 72 h; how it was run: as §3
Streptococcus pneumoniae [4] = test: Antibacterial activity against Streptococcus pneumoniae DSM20566 assessed as inhibition of bacterial growth incubated for 24 hrs by broth microdilution assay; format: functional; how it was run: as §2

CC(C)=CCC12Oc3cc(O)c(C4C=C(C)CC(c5ccc(O)cc5O)C4C(=O)c4ccc(O)cc4O)c(O)c3C(=O)C1(O)Oc1cc(O)ccc12 (stereo not drawn)
MIC (Staphylococcus aureus [1]): 10 µM (≈ 7.09 µg/mL) | Activity (Influenza A virus): inactive | MIC (Staphylococcus aureus [2]): 10 µM (≈ 7.09 µg/mL) | MIC (Streptococcus pneumoniae [3]): 3.16 µM (≈ 2.24 µg/mL) | Activity (Calu-3): Non-Toxic | Activity (A549): Non-Toxic | MIC (Streptococcus pneumoniae [4]): 3.16 µM (≈ 2.24 µg/mL)

CO[C@H]1/C=C/O[C@@]2(C)Oc3c(C)c(O)c4c(O)c(c(/C=N/N5CCN(C)CC5)c(O)c4c3C2=O)NC(=O)/C(C)=C\C=C\[C@H](C)[C@H](O)[C@@H](C)[C@@H](O)[C@@H](C)[C@H](OC(C)=O)[C@@H]1C [RIFAMPIN]
MIC (Staphylococcus aureus [1]): 1 µM (≈ 0.823 µg/mL) | MIC (Staphylococcus aureus [2]): 15.4 µM (≈ 12.7 µg/mL) | MIC (Streptococcus pneumoniae [4]): 0.02 µM (≈ 0.0165 µg/mL)

CC(C)=CCCC1=C[C@H](c2c(O)cc3c(c2O)C(=O)C[C@@H](c2ccc(O)cc2O)O3)[C@@H](C(=O)c2ccc(O)cc2O)[C@H](c2ccc(O)cc2O)C1
MIC (Staphylococcus aureus [1]): 10 µM (≈ 6.95 µg/mL) | MIC (Staphylococcus aureus [2]): 10 µM (≈ 6.95 µg/mL) | MIC (Streptococcus pneumoniae [3]): 3.16 µM (≈ 2.2 µg/mL) | Activity (Calu-3): Non-Toxic | Activity (A549): Non-Toxic | MIC (Streptococcus pneumoniae [4]): 3.16 µM (≈ 2.2 µg/mL)

CC(C)=CC[C@]12Oc3cc(O)c([C@H]4C=C(C)C[C@H](c5ccc(O)cc5O)[C@H]4C(=O)c4ccc(O)cc4O)c(O)c3C(=O)[C@@]1(O)Oc1cc(O)ccc12 [SANGGENON C]
MIC (Staphylococcus aureus [1]): 3.16 µM (≈ 2.24 µg/mL) | MIC (Staphylococcus aureus [2]): 3.16 µM (≈ 2.24 µg/mL) | MIC (Streptococcus pneumoniae [3]): 1.72 µM (≈ 1.22 µg/mL) | Activity (Calu-3): Non-Toxic | Activity (A549): Non-Toxic | MIC (Streptococcus pneumoniae [4]): 2.08 µM (≈ 1.47 µg/mL)

CC1(C)S[C@@H]2[C@H](NC(=O)[C@H](N)c3ccccc3)C(=O)N2[C@H]1C(=O)O [AMPICILLIN]
MIC (Streptococcus pneumoniae [3]): 0.02 µM (≈ 0.00699 µg/mL)
